Assays:
[1] = biological target: Epidermal growth factor receptor (Homo sapiens, UniProt P00533); test: Inhibition of human EGFR tyrosine kinase activity
HOP-92 = test: Growth inhibition of human HOP92 cells after 72 hrs by SRB assay; type: functional; details: HOP-92, 48 h, in the assay text read “48 hrs” for “72 hrs”
Method in brief: (§1)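 NCI 60-cell-line screen. Cells were grown in RPMI 1640 with 5% fetal bovine serum, plated at 5000–40 000 cells/well by doubling time, and held 24 h at 37 °C, 5% CO2. Time-zero plates were TCA-fixed when the DMSO-solubilized drug was added at five concentrations (10-fold or ½-log dilutions). After 48 h, cells were fixed with cold TCA and stained with 0.4% SRB in 1% acetic acid. Bound dye was dissolved in 10 mM trizma base and read at 515 nm. Percentage growth was calculated relative to time-zero and control.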

HT-29 = test: Growth inhibition of human HT29 cells after 72 hrs by SRB assay; type: functional; details: HT-29, 48 h, in the assay text read “48 hrs” for “72 hrs”; method in brief: as §1
EKVX = test: Growth inhibition of human EKVX cells after 72 hrs by SRB assay; type: functional; details: 48 h, in the assay text read “48 hrs” for “72 hrs”; method in brief: as §1
A498 = test: Growth inhibition of human A498 cells after 72 hrs by SRB assay; type: functional; details: A498, 48 h, in the assay text read “48 hrs” for “72 hrs”; method in brief: as §1
TK-10 = test: Growth inhibition of human TK10 cells after 72 hrs by SRB assay; type: functional; details: TK-10, 48 h, in the assay text read “48 hrs” for “72 hrs”; method in brief: as §1
ACHN = test: Growth inhibition of human ACHN cells after 72 hrs by SRB assay; type: functional; details: 48 h, in the assay text read “48 hrs” for “72 hrs”; method in brief: as §1
SK-OV-3 = test: Growth inhibition of human SKOV3 cells after 72 hrs by SRB assay; type: functional; details: SK-OV-3, 48 h, in the assay text read “48 hrs” for “72 hrs”; method in brief: as §1
NCI-H322M = test: Growth inhibition of human NCI-H322M cells after 72 hrs by SRB assay; type: functional; details: 48 h, in the assay text read “48 hrs” for “72 hrs”; method in brief: as §1
IGROV-1 = test: Growth inhibition of human IGROV1 cells after 72 hrs by SRB assay; type: functional; details: IGROV-1, 48 h, in the assay text read “48 hrs” for “72 hrs”; method in brief: as §1
PC-3 = test: Growth inhibition of human PC3 cells after 72 hrs by SRB assay; type: functional; details: PC-3, 48 h, in the assay text read “48 hrs” for “72 hrs”; method in brief: as §1
[2] = biological target: Receptor tyrosine-protein kinase erbB-2 (Homo sapiens) (UniProt P04626); test: Inhibition of human HER2 tyrosine kinase activity at 100 nM
Sequence of Receptor tyrosine-protein kinase erbB-2 (Homo sapiens) (P04626 whole entry): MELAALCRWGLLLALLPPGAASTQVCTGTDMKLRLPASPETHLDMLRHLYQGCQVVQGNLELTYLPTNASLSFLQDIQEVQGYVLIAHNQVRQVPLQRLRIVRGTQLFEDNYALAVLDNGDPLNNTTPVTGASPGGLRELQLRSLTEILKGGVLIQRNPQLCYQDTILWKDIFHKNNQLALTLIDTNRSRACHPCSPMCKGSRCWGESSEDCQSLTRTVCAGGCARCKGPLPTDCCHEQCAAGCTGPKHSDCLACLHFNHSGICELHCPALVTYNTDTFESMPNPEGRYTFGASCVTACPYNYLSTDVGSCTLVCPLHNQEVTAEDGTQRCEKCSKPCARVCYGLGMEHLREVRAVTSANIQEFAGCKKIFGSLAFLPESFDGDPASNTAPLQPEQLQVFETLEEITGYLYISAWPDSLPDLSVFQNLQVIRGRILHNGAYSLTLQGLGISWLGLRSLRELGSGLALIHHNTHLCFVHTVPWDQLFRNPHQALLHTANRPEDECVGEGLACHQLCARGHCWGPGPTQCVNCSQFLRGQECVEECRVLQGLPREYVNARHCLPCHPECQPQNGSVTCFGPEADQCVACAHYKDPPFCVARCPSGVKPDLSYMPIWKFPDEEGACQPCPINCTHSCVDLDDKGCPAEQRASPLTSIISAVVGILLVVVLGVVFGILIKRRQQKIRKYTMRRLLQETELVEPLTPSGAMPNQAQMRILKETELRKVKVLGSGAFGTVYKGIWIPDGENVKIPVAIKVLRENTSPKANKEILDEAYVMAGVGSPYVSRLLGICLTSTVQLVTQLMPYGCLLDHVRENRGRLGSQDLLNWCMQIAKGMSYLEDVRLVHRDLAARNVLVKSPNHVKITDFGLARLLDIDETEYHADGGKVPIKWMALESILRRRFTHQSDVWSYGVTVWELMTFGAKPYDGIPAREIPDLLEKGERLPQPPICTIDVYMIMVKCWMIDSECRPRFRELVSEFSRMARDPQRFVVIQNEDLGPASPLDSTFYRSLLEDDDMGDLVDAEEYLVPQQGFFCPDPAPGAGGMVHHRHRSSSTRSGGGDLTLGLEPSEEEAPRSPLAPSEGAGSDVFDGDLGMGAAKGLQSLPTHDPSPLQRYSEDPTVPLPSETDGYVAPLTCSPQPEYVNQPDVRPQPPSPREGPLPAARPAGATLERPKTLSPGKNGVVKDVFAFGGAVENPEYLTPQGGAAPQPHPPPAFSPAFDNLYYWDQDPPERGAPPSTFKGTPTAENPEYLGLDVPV

SNB-75 = test: Growth inhibition of human SNB75 cells after 72 hrs by SRB assay; type: functional; details: SNB-75, 48 h, in the assay text read “48 hrs” for “72 hrs”; method in brief: as §1

Sequence of Epidermal growth factor receptor (P00533 whole entry): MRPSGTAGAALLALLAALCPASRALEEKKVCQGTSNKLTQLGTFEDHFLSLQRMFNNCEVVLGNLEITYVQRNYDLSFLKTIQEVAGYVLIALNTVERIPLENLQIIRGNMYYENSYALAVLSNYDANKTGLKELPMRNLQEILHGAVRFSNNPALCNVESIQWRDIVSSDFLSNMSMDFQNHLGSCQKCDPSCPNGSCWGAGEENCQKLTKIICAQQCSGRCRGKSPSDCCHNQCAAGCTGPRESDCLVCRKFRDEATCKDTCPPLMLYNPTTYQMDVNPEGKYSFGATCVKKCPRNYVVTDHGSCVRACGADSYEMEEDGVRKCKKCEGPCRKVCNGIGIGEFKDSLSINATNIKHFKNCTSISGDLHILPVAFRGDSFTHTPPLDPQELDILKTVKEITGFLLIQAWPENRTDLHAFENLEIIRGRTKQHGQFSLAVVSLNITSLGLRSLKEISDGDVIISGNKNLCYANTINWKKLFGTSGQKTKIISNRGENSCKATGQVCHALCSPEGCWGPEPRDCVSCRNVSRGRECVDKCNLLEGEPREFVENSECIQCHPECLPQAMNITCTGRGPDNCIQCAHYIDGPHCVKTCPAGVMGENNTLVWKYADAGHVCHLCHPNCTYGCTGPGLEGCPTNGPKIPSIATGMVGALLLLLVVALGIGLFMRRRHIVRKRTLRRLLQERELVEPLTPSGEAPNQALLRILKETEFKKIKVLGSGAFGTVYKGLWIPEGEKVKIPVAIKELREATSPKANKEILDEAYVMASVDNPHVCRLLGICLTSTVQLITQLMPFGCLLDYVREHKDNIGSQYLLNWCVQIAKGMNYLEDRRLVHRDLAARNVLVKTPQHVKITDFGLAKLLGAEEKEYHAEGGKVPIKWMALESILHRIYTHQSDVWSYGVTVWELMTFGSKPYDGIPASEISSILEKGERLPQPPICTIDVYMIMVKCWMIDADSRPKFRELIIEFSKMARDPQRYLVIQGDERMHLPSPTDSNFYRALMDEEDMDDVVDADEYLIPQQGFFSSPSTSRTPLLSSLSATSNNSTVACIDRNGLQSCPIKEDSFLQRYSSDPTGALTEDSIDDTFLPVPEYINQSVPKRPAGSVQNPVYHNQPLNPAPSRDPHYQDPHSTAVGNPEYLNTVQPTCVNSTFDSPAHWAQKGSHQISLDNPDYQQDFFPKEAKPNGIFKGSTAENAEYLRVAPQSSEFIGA

IC50 [1] [nM]	Compound	GI50 (HOP-92) [nM]	GI50 (HT-29) [nM]	GI50 (EKVX) [nM]	GI50 (A498) [nM]	GI50 (TK-10) [nM]	GI50 (ACHN) [nM]	GI50 (SK-OV-3) [nM]	GI50 (NCI-H322M) [nM]	GI50 (IGROV-1) [nM]	GI50 (PC-3) [nM]	inhibition [2] [%]	GI50 (SNB-75) [nM]
533	COc1cc2ncnc(-c3c[nH]c4cc(F)c(C)cc34)c2cc1OC	–	–	–	–	–	–	–	–	–	–	–	–
209	COc1cc2ncnc(-c3c[nH]c4cc(F)c(Cl)cc34)c2cc1OC	1750	848	410	492	325	222	711	255	424	766	3	204
472	COCCOc1cc2ncnc(-c3c[nH]c4cc(F)c(Cl)cc34)c2cc1OCCOC	–	–	–	–	–	–	–	–	–	–	–	–

Compound	IC50 [1] [nM]	GI50 (HOP-92) [nM]	GI50 (HT-29) [nM]	GI50 (EKVX) [nM]	GI50 (A498) [nM]	GI50 (TK-10) [nM]	GI50 (ACHN) [nM]	GI50 (SK-OV-3) [nM]	GI50 (NCI-H322M) [nM]	GI50 (IGROV-1) [nM]	GI50 (PC-3) [nM]	inhibition [2] [%]	GI50 (SNB-75) [nM]
COc1cc2ncnc(-c3c[nH]c4ccc(Br)cc34)c2cc1OC	131	–	–	–	–	–	–	–	–	–	–	–	–
COc1cc2ncnc(-c3c[nH]c4cc(F)c(Cl)cc34)c2cc1OCCCN1CCOCC1	333	504	3700	89.7	2900	97.6	215	592	38	108	490	19	49.3
